Results from ChEMBL document CHEMBL4152275, “Discovery of novel small molecule TLR4 inhibitors as potent anti-inflammatory agents” (Eur J Med Chem, 2018).
Each block holds one compound with its values, some of them ahead of it.

Legend:
Toll-like receptor 4 [1] = molecular target: T1, Toll-like receptor 4 (Homo sapiens, UniProt O00206); experiment: Antagonist activity at human TLR4 expressed in HEK blue cells coexpressing MD-2/CD14 assessed as inhibition of LPS-induced NF-kappaB activation-mediated SEAP production after 24 hrs; assay type: cell-based
Summary of the method: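 HEK293 cells stably carrying human TLR4, MD-2, CD14 and an NF-κB-inducible SEAP reporter were seeded at 4×10^4/well, grown 24 h, then switched to unsupplemented DMEM. Cells were treated with 20 ng/mL LPS plus compound (1.56–100 µM; from 10 mM DMSO stocks) for 24 h. Supernatant SEAP was read with QUANTI-Blue at OD620 after 15–30 min at 37°C. Two independent experiments in triplicate.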

HCN4 channel [2] = experiment: Inhibition of HCN4 (unknown origin) expressed in COS7 cells assessed as amplitude of inward current (I/I0 ratio) at 10 uM at -40 mV holding potential by pach clamp electrophysiology assay; settings: Homo sapiens
HCN2 channel [3] = experiment: Inhibition of HCN2 (unknown origin) expressed in COS7 cells assessed as amplitude of inward current (I/I0 ratio) at 10 uM at -40 mV holding potential by pach clamp electrophysiology assay; settings: Homo sapiens
[4] = Cytotoxicity against human HEK-Blue cells assessed as decrease in cell viability up to 100 uM after 24 hrs by CCK-8 assay; assay type: cell-based
Summary of the method: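 HEK-Blue hTLR4 cells were incubated with 40 ng/mL LPS and compound (0–100 µM) for 24 h. Viability was measured by CCK-8 absorbance at 450 nm.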

Toll-like receptor 4 [5] = molecular target: T1, Toll-like receptor 4; experiment: Antagonist activity at human TLR4 expressed in HEK blue cell lysates assessed as inhibition of LPS-induced TLR4 protein expression at 10 uM after 24 hrs by Western blot method relative to control
Summary of the method: (§1)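 HEK-Blue hTLR4 cells at 1×10^6/well were grown 24 h in DMEM + 10% FBS, then switched to unsupplemented DMEM. Cells were treated with 40 ng/mL LPS and compound (0–20 µM) for 24 h, then lysed on ice. Protein was measured by BCA, run on 10% SDS-PAGE and blotted to PVDF. Blots were probed with anti-TLR4 (overnight, 4°C) with ECL detection; GAPDH served as loading control.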

[6] = molecular target: Toll-like receptor 4 (Mus musculus) (UniProt Q9QUK6); experiment: Antagonist activity at TLR4 in mouse BV2 cells assessed as inhibition of LPS-induced NO production after 24 hrs by Griess assay
HCN2 channel [7] = experiment: Inhibition of HCN2 (unknown origin) expressed in COS7 cells assessed as Tdeact time at 10 uM at -40 mV holding potential measured at +50 mV by pach clamp electrophysiology assay (reference value: 66 +/- 4.2 milliseconds); settings: Homo sapiens
HCN4 channel [8] = experiment: Inhibition of HCN4 (unknown origin) expressed in COS7 cells assessed as Tdeact time at 10 uM at -40 mV holding potential measured at +50 mV by pach clamp electrophysiology assay (reference value: 92.9 +/- 9.5 milliseconds); settings: Homo sapiens
HCN2 channel [9] = experiment: Inhibition of HCN2 (unknown origin) expressed in COS7 cells assessed as change in half activation potential at 10 uM at -40 mV holding potential by pach clamp electrophysiology assay; settings: Homo sapiens
Toll-like receptor 4 [10] = molecular target: T1, Toll-like receptor 4; experiment: Antagonist activity at TLR4 in human PBMC assessed as inhibition of LPS-induced TNFalpha production at 20 uM after 24 hrs by ELISA relative to control; assay type: cell-based
Summary of the method: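 Human PBMC at 1×10^6 cells/well in RPMI 1640 were given compound with or without 10 ng/mL LPS for 24 h at 37°C, 5% CO2. Supernatants were frozen at −80°C, then TNF-α was quantified by sandwich ELISA against a recombinant human standard. Each sample was run in triplicate; three independent experiments, mean ± SD.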

HCN4 channel [11] = experiment: Inhibition of HCN4 (unknown origin) expressed in COS7 cells assessed as change in half activation potential at 10 uM at -40 mV holding potential by pach clamp electrophysiology assay; settings: Homo sapiens
[12] = molecular target: T2, Toll-like receptor 4 (Mus musculus) (UniProt Q9QUK6); experiment: Antagonist activity at TLR4 in mouse RAW264.7 cells assessed as inhibition of LPS-induced NO production after 24 hrs by Griess assay; assay type: cell-based
T2 sequence (whole entry): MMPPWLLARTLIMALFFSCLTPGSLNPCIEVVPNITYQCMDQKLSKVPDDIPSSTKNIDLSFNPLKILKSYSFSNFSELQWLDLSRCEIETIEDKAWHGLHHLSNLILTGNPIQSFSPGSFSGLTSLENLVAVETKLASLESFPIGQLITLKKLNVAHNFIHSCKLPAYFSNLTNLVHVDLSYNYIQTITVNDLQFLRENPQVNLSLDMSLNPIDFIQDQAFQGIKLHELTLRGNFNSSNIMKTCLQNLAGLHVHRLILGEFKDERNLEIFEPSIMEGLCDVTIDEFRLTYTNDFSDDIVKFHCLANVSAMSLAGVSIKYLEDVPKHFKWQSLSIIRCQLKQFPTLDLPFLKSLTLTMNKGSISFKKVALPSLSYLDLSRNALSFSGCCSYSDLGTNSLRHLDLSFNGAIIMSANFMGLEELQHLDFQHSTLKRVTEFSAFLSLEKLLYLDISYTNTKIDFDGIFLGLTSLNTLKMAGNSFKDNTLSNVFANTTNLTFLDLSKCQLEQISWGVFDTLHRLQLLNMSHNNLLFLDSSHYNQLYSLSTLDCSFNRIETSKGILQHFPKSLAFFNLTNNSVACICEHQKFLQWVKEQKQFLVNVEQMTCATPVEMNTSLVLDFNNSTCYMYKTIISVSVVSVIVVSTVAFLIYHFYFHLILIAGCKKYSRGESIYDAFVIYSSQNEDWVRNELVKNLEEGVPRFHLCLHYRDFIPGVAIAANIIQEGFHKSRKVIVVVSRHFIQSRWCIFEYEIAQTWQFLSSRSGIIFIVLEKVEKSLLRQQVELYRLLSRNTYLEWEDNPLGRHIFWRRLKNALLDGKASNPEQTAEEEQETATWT
Summary of the method: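 RAW264.7 or BV-2 cells were seeded at 50,000/well in DMEM + 10% FBS with penicillin/streptomycin and pre-incubated 24 h at 37°C, 5% CO2. Medium was replaced with unsupplemented DMEM. Cells were treated with 40 ng/mL LPS plus graded compound for 24 h. Supernatant nitrite was read by Griess reaction (sulfanilic acid/phosphoric acid, then naphthylethylenediamine, 10 min each) against a nitrite standard.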

HCN4 channel [13] = experiment: Inhibition of HCN4 (unknown origin) expressed in COS7 cells assessed as Tact time at 10 uM at -40 mV holding potential measured at -120 mV by pach clamp electrophysiology assay (reference value: 780.9 +/- 59.2 milliseconds); settings: Homo sapiens
HCN2 channel [14] = experiment: Inhibition of HCN2 (unknown origin) expressed in COS7 cells assessed as Tact time at 10 uM at -40 mV holding potential measured at -120 mV by pach clamp electrophysiology assay (reference value: 242.9 +/- 24 milliseconds); settings: Homo sapiens
Toll-like receptor 4 [15] = molecular target: T1, Toll-like receptor 4; experiment: Antagonist activity at human TLR4 expressed in HEK blue cell lysates assessed as inhibition of LPS-induced TLR4 protein expression after 24 hrs by Western blot method; summary of the method: as §1

T1 sequence (O00206 whole entry): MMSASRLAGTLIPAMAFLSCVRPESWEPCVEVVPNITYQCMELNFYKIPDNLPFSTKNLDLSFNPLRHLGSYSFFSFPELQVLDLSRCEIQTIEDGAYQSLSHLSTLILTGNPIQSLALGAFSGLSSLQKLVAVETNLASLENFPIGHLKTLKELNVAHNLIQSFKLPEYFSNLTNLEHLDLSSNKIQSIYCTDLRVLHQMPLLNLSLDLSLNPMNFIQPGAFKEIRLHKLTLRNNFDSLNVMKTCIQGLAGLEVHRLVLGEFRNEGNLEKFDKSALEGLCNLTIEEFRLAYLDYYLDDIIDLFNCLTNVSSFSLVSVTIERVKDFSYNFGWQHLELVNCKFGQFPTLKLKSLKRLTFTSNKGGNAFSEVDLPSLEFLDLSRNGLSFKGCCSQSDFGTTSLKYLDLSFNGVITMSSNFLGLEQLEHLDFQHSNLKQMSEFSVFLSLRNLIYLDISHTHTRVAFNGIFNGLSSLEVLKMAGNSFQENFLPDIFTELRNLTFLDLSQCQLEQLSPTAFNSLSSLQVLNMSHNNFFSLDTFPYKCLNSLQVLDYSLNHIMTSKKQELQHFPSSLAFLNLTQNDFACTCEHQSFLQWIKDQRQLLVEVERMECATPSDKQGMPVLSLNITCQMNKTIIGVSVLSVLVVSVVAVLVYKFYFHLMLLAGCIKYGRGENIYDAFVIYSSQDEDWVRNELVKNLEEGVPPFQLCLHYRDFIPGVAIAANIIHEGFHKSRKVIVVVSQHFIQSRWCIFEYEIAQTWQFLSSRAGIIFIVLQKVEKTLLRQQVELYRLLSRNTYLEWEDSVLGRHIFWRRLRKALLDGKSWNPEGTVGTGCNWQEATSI

IC50 (Toll-like receptor 4 [1]; read-out: IC50): 34.2 µM
Ratio (HCN4 channel [2]): 0.75
Ratio (HCN2 channel [3]): 0.73
SMILES: CCOc1ccc(OCC(O)CN(C)Cc2c(C)nn(Cc3ccccc3Cl)c2C)cc1 (stereo not given)

IC50 (Toll-like receptor 4 [1]): Not Active
SMILES: Cc1nn(Cc2ccccc2Cl)cc1CN(C)CC(O)COc1cccc2[nH]c3ccccc3c12 (stereo not given)

IC50 (Toll-like receptor 4 [1]; read-out: IC50): 24.7 µM
SMILES: CCCc1ccc(OCCC(O)CN(C)Cc2c(C)nn(Cc3ccccc3Cl)c2C)cc1 (stereo not given)

IC50 (Toll-like receptor 4 [1]; read-out: IC50): 12.4 µM
SMILES: OC(CNc1ccc2c(c1)-c1ccccc1C2)COc1cccc2[nH]c3ccccc3c12 (stereo not given)

IC50 (Toll-like receptor 4 [1]; read-out: IC50): 21.7 µM
SMILES: OC(CNc1ccc(-c2ccccc2)cc1)COc1cccc2[nH]c3ccccc3c12 (stereo not given)

IC50 (Toll-like receptor 4 [1]): Not Active
SMILES: CCOc1ccc(OCCC(O)CN(C)Cc2c(C)nn(Cc3ccccc3Cl)c2C)cc1 (stereo not given)

IC50 (Toll-like receptor 4 [1]; read-out: IC50): 13.6 µM
SMILES: Cc1nn(Cc2ccc(Cl)cc2)c(C)c1CN(C)CC(O)COc1cccc2[nH]c3ccccc3c12 (stereo not given)

IC50 (Toll-like receptor 4 [1]): Not Active
SMILES: O=C1c2ccccc2C(=O)c2cc(NCC(O)COc3cccc4[nH]c5ccccc5c34)ccc21 (stereo not given)

IC50 (Toll-like receptor 4 [1]; read-out: IC50): 51.5 µM
SMILES: Cc1ccc(OCCC(O)CN(C)Cc2c(C)nn(Cc3ccccc3Cl)c2C)cc1 (stereo not given)

IC50 (Toll-like receptor 4 [1]; read-out: IC50): 28.5 µM
SMILES: OC(CNc1ccc2ccccc2c1)COc1cccc2[nH]c3ccccc3c12 (stereo not given)

IC50 (Toll-like receptor 4 [1]): Not Active
SMILES: CCOc1ccc(OCCC(O)CNCCOc2ccccc2OC)cc1 (stereo not given)

IC50 (Toll-like receptor 4 [1]): Not Active
SMILES: CCOc1ccc(OCC(O)CNCCOc2ccccc2OC)cc1 (stereo not given)

IC50 (Toll-like receptor 4 [1]; read-out: IC50): 25.9 µM
SMILES: CCOc1ccc(OCCC(O)CN(C)Cc2c(C)nn(Cc3ccc(Cl)cc3)c2C)cc1 (stereo not given)

IC50 (Toll-like receptor 4 [1]; read-out: IC50): 32.5 µM
SMILES: COc1ccccc1OCCNCC(O)CCOc1cccc2[nH]c3ccccc3c12 (stereo not given)

IC50 (Toll-like receptor 4 [1]; read-out: IC50): 33.2 µM
SMILES: COc1ccccc1OCCNCC(O)COc1cccc2[nH]c3ccccc3c12 (stereo not given) [CARVEDILOL]

IC50 (Toll-like receptor 4 [1]): Not Active
SMILES: C/N=C/c1cn(CC(O)COc2cccc3[nH]c4ccccc4c23)cn1 (stereo not given)

IC50 (Toll-like receptor 4 [1]; read-out: IC50): 15.1 µM
SMILES: Cc1nn(Cc2ccccc2Cl)c(C)c1CN(C)CC(O)CCOc1cccc2[nH]c3ccccc3c12 (stereo not given)

IC50 (Toll-like receptor 4 [1]; read-out: IC50): 21.1 µM
SMILES: O=C(c1ccccc1)c1cc(Cl)ccc1NCC(O)COc1cccc2[nH]c3ccccc3c12 (stereo not given)

IC50 (Toll-like receptor 4 [1]; read-out: IC50): 54.6 µM
SMILES: CCOc1ccc(OCCC(O)CN(C)Cc2c(C)nn(Cc3ccccc3C)c2C)cc1 (stereo not given)

IC50 (Toll-like receptor 4 [1]; read-out: IC50): 55.4 µM
SMILES: Cc1nn(Cc2ccccc2Cl)c(C)c1CN(C)CC(O)CCOc1ccc(F)cc1 (stereo not given)

inhibition (Toll-like receptor 4 [5]): > 90%
inhibition [6]: Dose-dependent effect
IC50 (Toll-like receptor 4 [1]; read-out: IC50): 12.4 µM
TIME (HCN2 channel [7]): 1.47e-05 h
TIME (HCN4 channel [8]): 2.22e-05 h
V1/2 (HCN2 channel [9]): -21.4 mV
inhibition (Toll-like receptor 4 [10]): 80%
Ratio (HCN4 channel [2]): 0.5
V1/2 (HCN4 channel [11]): -28.8 mV
inhibition [12]: Dose-dependent effect
TIME (HCN4 channel [13]): 0.000597 h
TIME (HCN2 channel [14]): 0.000248 h
inhibition (Toll-like receptor 4 [15]): Dose-dependent effect
Ratio (HCN2 channel [3]): 0.7
SMILES: Cc1nn(Cc2ccccc2Cl)c(C)c1CN(C)CC(O)COc1cccc2[nH]c3ccccc3c12 (stereo not given)
Activity [4]: Non-Toxic

IC50 (Toll-like receptor 4 [1]; read-out: IC50): 31.5 µM
SMILES: Cc1nn(Cc2ccccc2)c(C)c1CN(C)CC(O)COc1cccc2[nH]c3ccccc3c12 (stereo not given)

IC50 (Toll-like receptor 4 [1]; read-out: IC50): 16.7 µM
SMILES: Cc1nn(Cc2ccccc2Cl)c(C)c1CN(C)CC(O)CCOc1ccc(C(C)(C)C)cc1 (stereo not given)

IC50 (Toll-like receptor 4 [1]; read-out: IC50): 26 µM
SMILES: CCc1ccc(OCCC(O)CN(C)Cc2c(C)nn(Cc3ccccc3Cl)c2C)cc1 (stereo not given)

IC50 (Toll-like receptor 4 [1]): Not Active
SMILES: CCOc1ccc(OCCC(O)CN(C)Cc2c(C)nn(Cc3ccccc3F)c2C)cc1 (stereo not given)

IC50 (Toll-like receptor 4 [1]): Not Active
Ratio (HCN4 channel [2]): 0.82
Ratio (HCN2 channel [3]): 1
SMILES: OC(CNc1ccc(F)cc1)COc1cccc2[nH]c3ccccc3c12 (stereo not given)

IC50 (Toll-like receptor 4 [1]; read-out: IC50): 34.6 µM
SMILES: Cc1nn(Cc2ccccc2F)c(C)c1CN(C)CC(O)COc1cccc2[nH]c3ccccc3c12 (stereo not given)
